Experimental data from ChEMBL document CHEMBL1158493, “Amide isosteres of oroidin: assessment of antibiofilm activity and C. elegans toxicity” (J Med Chem, 2009).
Activity calls are given as the source filed them.

Legend:
Pseudomonas aeruginosa [1] = assay: Antibioflim activity in Pseudomonas aeruginosa PA14 after 24 hrs by general static dispersion assay; type: functional
Procedure, shortened: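 Static dispersion: wild-type PA14 subcultured to OD600 0.05 in LBNS in PVC 96-well plates, sealed, biofilm formed stationary at room temperature for 24 h. Medium replaced with fresh medium plus compound, then stationary 37 °C for 24 h. Crystal violet 0.1% for 30 min, ethanol-solubilized, read at OD540. Percent dispersion is treated versus untreated established biofilm.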

Pseudomonas aeruginosa [2] = assay: Inhibition of biofilm formation against Pseudomonas aeruginosa PA14 after 24 hrs; conditions: PA14, 24 h
Acinetobacter baumannii = assay: Antibioflim activity in Acinetobacter baumannii ATCC 19606 after 24 hrs by general static inhibition assay; type: functional, ATCC 19606 = CIP 70.34 = JCM 6841
Procedure, shortened: (§1)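 Static biofilm inhibition: overnight wild-type culture subcultured to OD600 0.01 in LBNS (PA14) or LB (A. baumannii) containing compound (DMSO stocks), in PVC 96-well plates; covered, sealed, stationary 37 °C for 24 h. Wells washed with water, stained with 0.1% crystal violet for 30 min at ambient temperature, washed, and stain solubilized in 95% ethanol. Read-out is OD540.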

Pseudomonas aeruginosa [3] = assay: Antibioflim activity in Pseudomonas aeruginosa PA14 after 24 hrs by general static inhibition assay; type: functional, organism-based; procedure, shortened: as §1
Pseudomonas aeruginosa [4] = assay: Antibioflim activity in Pseudomonas aeruginosa PA14 at 100 uM after 24 hrs by general static inhibition assay; type: functional; conditions: PA14, 24 h; procedure, shortened: as §1
Caenorhabditis elegans = assay: Toxicity in Caenorhabditis elegans L4 stage larva assessed as toxicity threshold after 6 to 7 days; type: organism-based; conditions: in vivo
Procedure, shortened: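 Synchronized C. elegans N2 L1s (bleach egg prep, M9 starvation) grown on NGM/OP50 at 20 °C to L4. Two L4s per well in S medium with 5% HB101, compound 100 µM–1 mM, final DMSO 0.8–1.0%, in triplicate. Plates shaken at 22.5 °C for 6–7 days. Wells scored on day 4 and day 6/7 for clearing and population size. Threshold narrowed in 100 µM steps.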

Pseudomonas aeruginosa [5] = assay: Antibioflim activity in Pseudomonas aeruginosa PAO1; type: functional, organism-based
[6] = Pseudomonas aeruginosa, PA14, 24 h, read-out: IC50

Row | Compound | IC50 (Pseudomonas aeruginosa [2]) [µM] | IC50 (Pseudomonas aeruginosa [3]; [6]) [µM] | IC50 (Pseudomonas aeruginosa [3]) | IC50 (Pseudomonas aeruginosa [5]) [µM] | Activity (Pseudomonas aeruginosa [1]) | inhibition (INH) (Acinetobacter baumannii) [%] | inhibition at 100 µM (Pseudomonas aeruginosa [4]) [%] | Activity (Caenorhabditis elegans) [mM]
1 | Cl.Nc1nc(CCCNC(=O)Nc2ccc(F)c(Cl)c2)c[nH]1 | 25.7 | 25.7 | – | – | 55% | 18 | 90 | –
2 | Cl.Nc1nc(CCCNS(=O)(=O)c2ccc(Br)cc2)c[nH]1 | – | 19.4 | – | – | inactive | 25 | 85 | –
3 | Cl.Nc1nc(CCCNS(=O)(=O)c2ccc3ccccc3c2)c[nH]1 | – | 15.6 | – | – | inactive | 26 | 93 | –
4 | Cc1ccc(F)cc1NC(=O)NCCCc1c[nH]c(N)n1.Cl | – | 46.7 | – | – | inactive | 12 | 81 | –
5 | CC(=O)c1cccc(NC(=O)NCCCc2c[nH]c(N)n2)c1.Cl | – | – | Not Active | – | inactive | 11 | 69 | –
6 | CCCCCCC(CCCCCC)NC(=O)CCCc1c[nH]c(N)n1 | – | – | – | – | – | – | – | 0.95
7 | CCCCCCS(=O)(=O)NCCCc1c[nH]c(N)n1.Cl | 10.1 | 10.1 | – | – | 42% | 24 | 80 | > 1
8 | CCCCCCc1cn(CCCc2c[nH]c(N)n2)nn1 | – | – | – | – | – | – | – | > 1
9 | Cl.Nc1nc(CCCNC(=S)Nc2ccccc2)c[nH]1 | – | 26.8 | – | – | inactive | 8 | 90 | –
10 | Cl.Nc1nc(CCCNS(=O)(=O)c2ccccc2F)c[nH]1 | – | – | Not Active | – | inactive | 11 | 43 | –
11 | Cc1ccc(S(=O)(=O)NCCCc2c[nH]c(N)n2)cc1.Cl | – | – | Not Active | – | inactive | 8 | 45 | –
12 | Cn1c(C(=O)NCCCc2c[nH]c(N)n2)cc(Br)c1Br [DIHYDROSVENTRIN] | – | – | – | – | – | – | – | 0.48
13 | CCCCCCNC(=O)CCCc1c[nH]c(N)n1 | – | – | – | – | – | – | – | > 1
14 | CCCCCCCCCCCc1c[nH]c(N)n1 | – | – | – | – | – | – | – | > 1
15 | Cl.Nc1nc(CCCNC(=O)NC2CCCCCC2)c[nH]1 | – | – | Not Active | – | inactive | <5 | 70 | –
16 | Cl.Nc1nc(CCCNS(=O)(=O)c2cccc(C(=O)O)c2)c[nH]1 | – | – | Not Active | – | inactive | 11 | 14 | –
17 | Nc1ncc(/C=C/CNC(=O)c2cc(Br)c(Br)[nH]2)[nH]1 [OROIDIN] | – | 160 | – | 190 | – | – | – | 0.65

Second part, led by results:

Row | IC50 (Pseudomonas aeruginosa [2]) [µM] | IC50 (Pseudomonas aeruginosa [3]; [6]) [µM] | IC50 (Pseudomonas aeruginosa [3]) | IC50 (Pseudomonas aeruginosa [5]) [µM] | Compound | Activity (Pseudomonas aeruginosa [1]) | inhibition (INH) (Acinetobacter baumannii) [%] | inhibition at 100 µM (Pseudomonas aeruginosa [4]) [%] | Activity (Caenorhabditis elegans) [mM]
18 | 22.6 | 22.6 | – | – | Cl.Nc1nc(CCCNC(=S)NC2CCCCC2)c[nH]1 | 25% | 14 | 89 | –
19 | – | 25.1 | – | – | Cl.Nc1nc(CCCNS(=O)(=O)c2ccc(C(F)(F)F)cc2)c[nH]1 | inactive | 23 | 92 | –
20 | – | – | Not Active | – | Cl.Nc1nc(CCCNC(=O)Nc2ccccc2)c[nH]1 | inactive | 29 | 35 | –
21 | – | – | Not Active | – | Cl.Nc1nc(CCCNS(=O)(=O)c2cccc3cccnc23)c[nH]1 | inactive | 17 | 50 | –
22 | – | – | Not Active | – | Cl.Nc1nc(CCCNC(=O)NCc2ccccc2)c[nH]1 | inactive | 7 | 45 | –
23 | – | 50.4 | – | – | CCOc1ccc(NC(=O)NCCCc2c[nH]c(N)n2)cc1.Cl | inactive | 11 | 81 | –
24 | – | 46.2 | – | – | Cc1cc(C)cc(S(=O)(=O)NCCCc2c[nH]c(N)n2)c1.Cl | inactive | 17 | 87 | –
25 | – | 35.4 | – | – | CCCCCCNC(=O)NCCCc1c[nH]c(N)n1.Cl | inactive | 28 | 94 | –
